Results: ChEMBL document CHEMBL1944532, “Synthesis and evaluation of anticancer activity of some novel 6-aryl-2-(p-sulfamylphenyl)-pyridazin-3(2H)-ones” (Eur J Med Chem, 2012)
Active and inactive are the calls of the source. The rule behind the calls is not given here.

Assays:
HL-60(TB) = assay: Cytotoxicity against human HL-60(TB) cells assessed as cell growth at 10 uM after 48 hrs by SRB assay; format: functional; details: HL-60, 48 h, read-out: Activity
In short: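 NCI primary one-dose screen at 10^-5 M against about 60 human tumor cell lines. Cells pre-incubated 24 h, then compound in DMSO added for 48 h. Cell growth read by sulforhodamine B protein assay.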

NCI-H522 [1] = assay: Cytotoxicity against human NCI-H522 cells assessed as cell growth at 10 uM after 48 hrs by SRB assay; format: functional; details: NCI-H522, 48 h, read-out: Activity
In short: (§1)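 NCI primary single-dose screen at 10^-5 M against the full panel of about 60 human tumor cell lines. Cells were in RPMI-1640 with 5% fetal calf serum and 2 mM L-glutamine and preincubated 24 h. Compound was given in DMSO with 48 h exposure. Growth was estimated by sulforhodamine B protein assay.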

SF-268 = assay: Cytotoxicity against human SF268 cells assessed as cell growth at 10 uM after 48 hrs by SRB assay; format: functional; details: SF-268, 48 h, read-out: Activity; in short: as §1
SF-295 [2] = assay: Cytotoxicity against human SF295 cells assessed as cell growth at 10 uM after 48 hrs by SRB assay; format: functional; details: SF-295, 48 h, read-out: Activity; in short: as §1
MDA-MB-435 [3] = assay: Cytotoxicity against human MDA-MB-435 cells assessed as cell growth at 10 uM after 48 hrs by SRB assay; format: functional; details: MDA-MB-435, 48 h, read-out: Activity; in short: as §1
SK-MEL-28 = assay: Cytotoxicity against human SK-MEL-28 cells assessed as cell growth at 10 uM after 48 hrs by SRB assay; format: functional; details: SK-MEL-28, 48 h, read-out: Activity
In short: (§2)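 NCI primary one-dose screen at 10^-5 M against the full panel of about 60 human tumour cell lines, run to the NCI Drug Evaluation Branch protocol.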

UACC-62 = assay: Cytotoxicity against human UACC62 cells assessed as cell growth at 10 uM after 48 hrs by SRB assay; format: functional; details: UACC-62, 48 h, read-out: Activity; in short: as §2
OVCAR-5 = assay: Cytotoxicity against human OVCAR5 cells assessed as cell growth at 10 uM after 48 hrs by SRB assay; format: functional; details: OVCAR-5, 48 h, read-out: Activity; in short: as §1
K562 = assay: Cytotoxicity against human K562 cells after 48 hrs by SRB assay; format: functional; details: K562, 48 h
In short: (§3)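 NCI ~60-line panel in RPMI-1640 with 5% fetal calf serum and 2 mM L-glutamine, pre-incubated 24 h. Compound in DMSO tested at five 10-fold concentrations (10^-4 to 10^-8 M) with 48 h continuous exposure. Growth measured by sulforhodamine B protein assay. GI50 (50% net growth inhibition), TGI (total inhibition) and LC50 (50% net cell death) derived from dose-response.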

MOLT-4 = assay: Cytotoxicity against human MOLT4 cells after 48 hrs by SRB assay; format: functional; details: MOLT-4, 48 h
In short: (§4)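 NCI five-dose screen on the ~60-line human tumor panel. Cells grown in RPMI-1640 with 5% fetal calf serum and 2 mM L-glutamine, seeded at line-dependent density and preincubated 24 h. Compound added from DMSO at 10-fold dilutions from 10^-4 to 10^-8 M, continuous exposure 48 h. Growth read by sulforhodamine B protein stain. GI50, TGI and LC50 derived per line.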

SR = assay: Cytotoxicity against human SR cells after 48 hrs by SRB assay; format: functional
In short: (§5)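 NCI 60-cell-line five-dose screen. Cells were grown in 1640 medium with 5% fetal calf serum and 2 mM L-glutamine, with inoculum density set by cell line, and pre-incubated 24 h. Compound in DMSO was added at 10^-4 to 10^-8 M (10-fold steps) with 48 h continuous exposure. Growth was read by SRB protein assay, and GI50, TGI and LC50 were derived from dose-response.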

HOP-62 = assay: Cytotoxicity against human HOP62 cells after 48 hrs by SRB assay; format: functional; details: HOP-62, 48 h; in short: as §3
HT-29 = assay: Cytotoxicity against human HT-29 cells after 48 hrs by SRB assay; format: functional; details: HT-29, 48 h; in short: as §3
SW-620 = assay: Cytotoxicity against human SW620 cells after 48 hrs by SRB assay; format: functional; details: SW-620, 48 h; in short: as §5
SF-539 = assay: Cytotoxicity against human SF539 cells after 48 hrs by SRB assay; format: functional; details: SF-539, 48 h; in short: as §4
MDA-MB-435 [4] = assay: Cytotoxicity against human MDA-MB-435 cells after 48 hrs by SRB assay; format: functional; details: MDA-MB-435, 48 h; in short: as §4
DU-145 = assay: Cytotoxicity against human DU145 cells after 48 hrs by SRB assay; format: functional; details: DU-145, 48 h; in short: as §3
MDA-MB-231 = assay: Cytotoxicity against human MDA-MB-231/ATCC cells after 48 hrs by SRB assay; format: functional; details: MDA-MB-231, 48 h; in short: as §4
T47D = assay: Cytotoxicity against human T47D cells after 48 hrs by SRB assay; format: functional; in short: as §5
MDA-MB-468 = assay: Cytotoxicity against human MDA-MB-468 cells after 48 hrs by SRB assay; format: functional; details: MDA-MB-468, 48 h; in short: as §4
NCI-H522 [5] = assay: Antitumor activity against human NCI-H522 cells implanted in mouse dosed qd for 4 days by formazan dye-based hollow fiber assay; format: functional, organism-based
In short: (§6)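 Cells grown inside polyvinylidene fluoride hollow fibers; each line implanted into both intraperitoneal and subcutaneous compartments in mice. Compound given ip at two doses on a QD x 4 schedule. Fibers then recovered and viable cell mass measured by formazan dye conversion. Scored 2 per dose giving ≥50% reduction in viable cell mass (%T/C 50).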

SF-295 [6] = assay: Antitumor activity against human SF295 cells implanted in mouse dosed qd for 4 days by formazan dye-based hollow fiber assay; format: functional, organism-based; in short: as §6
U-251 = assay: Antitumor activity against human U251 cells implanted in mouse dosed qd for 4 days by formazan dye-based hollow fiber assay; format: functional, organism-based; in short: as §6
COLO 205 = assay: Antitumor activity against human COLO205 cells implanted in mouse dosed qd for 4 days by formazan dye-based hollow fiber assay; format: functional, organism-based; in short: as §6

With `CCc1ccc(-c2ccc(=O)n(-c3ccc(S(N)(=O)=O)cc3)n2)cc1` the growth at 10 µM (HL-60(TB)) was -4.27%, the growth at 10 µM (NCI-H522 [1]) was -33.6% and the growth at 10 µM (SF-268) was 42%. It also gave a growth at 10 µM (SF-295 [2]) of 18.4%, a growth at 10 µM (MDA-MB-435 [3]) of -17.9% and a growth at 10 µM (SK-MEL-28) of 49.4%. It also gave a growth at 10 µM (UACC-62) of 38.5%, a growth at 10 µM (OVCAR-5) of 91.6% and a GI50 (K562; read-out: GI50) of 257 nM. It also gave a GI50 (K562; read-out: pGI50 (converted)) of 257 nM, a CC50 (K562; read-out: pLC50 (the source's name) (converted)) greater than 100 µM and a TGI (K562; read-out: pTGI) greater than 100 µM. It also gave an LC50 (MOLT-4) greater than 100 µM, a GI50 (MOLT-4; read-out: GI50) of 573 nM and a GI50 (MOLT-4; read-out: pGI50 (converted)) of 575 nM. For the same compound, the TGI (MOLT-4; read-out: pTGI) was greater than 100 µM, the LC50 (SR) was greater than 100 µM and the GI50 (SR; read-out: GI50) was 88.7 nM. The GI50 (SR; read-out: pGI50 (converted)) was 89.1 nM, the TGI (SR; read-out: pTGI (converted)) was 490 nM and the LC50 (HOP-62) was 70.8 µM. The GI50 (HOP-62; read-out: GI50) was 2480 nM, the GI50 (HOP-62; read-out: pGI50 (converted)) was 2450 nM and the TGI (HOP-62; read-out: pTGI (converted)) was 22.4 µM. For the same compound, the LC50 (HT-29) was greater than 100 µM, the GI50 (HT-29; read-out: GI50) was 436 nM and the GI50 (HT-29; read-out: pGI50 (converted)) was 437 nM. For the same compound, the TGI (HT-29; read-out: pTGI) was greater than 100 µM, the LC50 (SW-620) was greater than 100 µM and the GI50 (SW-620; read-out: GI50) was 454 nM. The GI50 (SW-620; read-out: pGI50 (converted)) was 457 nM, the TGI (SW-620; read-out: pTGI) was greater than 100 µM and the LC50 (SF-539) was greater than 100 µM. The GI50 (SF-539; read-out: GI50) was 1840 nM, the GI50 (SF-539; read-out: pGI50 (converted)) was 1820 nM and the TGI (SF-539; read-out: pTGI (converted)) was 22.9 µM. It also gave an LC50 (MDA-MB-435 [4]) greater than 100 µM, a GI50 (MDA-MB-435 [4]; read-out: GI50) of 223 nM and a GI50 (MDA-MB-435 [4]; read-out: pGI50 (converted)) of 224 nM. It also gave a TGI (MDA-MB-435 [4]; read-out: pTGI (converted)) of 2190 nM, an LC50 (DU-145) greater than 100 µM and a GI50 (DU-145; read-out: GI50) of 13.8 µM. The GI50 (DU-145; read-out: pGI50 (converted)) was 13.8 µM, the TGI (DU-145; read-out: pTGI) was greater than 100 µM and the LC50 (MDA-MB-231) was greater than 100 µM. The GI50 (MDA-MB-231; read-out: GI50) was 12.1 µM, the GI50 (MDA-MB-231; read-out: pGI50 (converted)) was 12 µM and the TGI (MDA-MB-231; read-out: pTGI) was greater than 100 µM. It also gave an LC50 (T47D) greater than 100 µM, a GI50 (T47D; read-out: GI50) of 2560 nM and a GI50 (T47D; read-out: pGI50 (converted)) of 2570 nM. The TGI (T47D; read-out: pTGI) was greater than 100 µM, the LC50 (MDA-MB-468) was greater than 100 µM and the GI50 (MDA-MB-468; read-out: GI50) was 3.18 µM. The GI50 (MDA-MB-468; read-out: pGI50 (converted)) was 3.16 µM, the TGI (MDA-MB-468; read-out: pTGI) was greater than 100 µM and the Activity (NCI-H522 [5]) was “inactive”. The Activity (SF-295 [6]) was “inactive”, the Activity (U-251) was “inactive” and the Activity (COLO 205) was “inactive”.
